# Results as given in ChEMBL document CHEMBL1148379 (J Med Chem, 2004).
# Biological target: Bifunctional dihydrofolate reductase-thymidylate synthase (Plasmodium falciparum K1, UniProt P13922, C59R/I164L/N51I/S108N)
# Assay: Inhibitory activity against quadruple mutant dihydrofolate reductase (N51I C59R S108N I164L DHFR)
# Sequence of Bifunctional dihydrofolate reductase-thymidylate synthase (Plasmodium falciparum K1, UniProt P13922, C59R/I164L/N51I/S108N) (P13922 whole entry, looked up, stated change not applied): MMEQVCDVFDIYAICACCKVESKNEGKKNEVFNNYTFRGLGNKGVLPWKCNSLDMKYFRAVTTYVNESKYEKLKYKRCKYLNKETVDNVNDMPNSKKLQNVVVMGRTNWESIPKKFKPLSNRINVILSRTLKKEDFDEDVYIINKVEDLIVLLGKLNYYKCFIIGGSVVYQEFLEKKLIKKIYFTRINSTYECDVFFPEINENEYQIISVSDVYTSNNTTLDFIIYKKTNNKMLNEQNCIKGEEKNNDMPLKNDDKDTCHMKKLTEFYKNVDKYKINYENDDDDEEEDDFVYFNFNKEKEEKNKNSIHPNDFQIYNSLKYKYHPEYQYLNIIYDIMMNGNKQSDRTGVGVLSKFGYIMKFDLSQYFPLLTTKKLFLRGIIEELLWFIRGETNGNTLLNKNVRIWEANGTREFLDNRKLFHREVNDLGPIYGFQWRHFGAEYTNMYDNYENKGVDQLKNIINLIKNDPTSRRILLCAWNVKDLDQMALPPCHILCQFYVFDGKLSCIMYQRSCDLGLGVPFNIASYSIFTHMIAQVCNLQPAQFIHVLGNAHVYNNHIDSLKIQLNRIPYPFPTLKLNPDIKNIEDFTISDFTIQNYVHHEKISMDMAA
row,SMILES,Ki [nM]
1,COc1ccc(Cc2cnc(N)nc2N)cc1OCc1ccccc1,1130
2,CCCOc1cc(Cc2cnc(N)nc2N)ccc1OC,920
3,Nc1ncc(Cc2ccc(OCCCOCCCOc3ccccc3)cc2)c(N)n1,1590
4,CCOc1ccc(Cc2cnc(N)nc2N)cc1OC,11800
5,CCCOc1cc(Cc2c(N)nc(N)nc2CC)ccc1OCc1cc(OC)c(OC)c(OC)c1,693
6,CCCOc1ccc(Cc2cnc(N)nc2N)cc1,1520
7,Nc1ncc(Cc2ccc(OCCCc3ccccc3)cc2)c(N)n1,801
8,CCOc1cc(Cc2cnc(N)nc2N)ccc1OCCCOc1ccccc1,770
9,COc1ccc(Cc2cnc(N)nc2N)cc1,20500
10,COc1cc(Cc2c(C)nc(N)nc2N)ccc1OCc1ccccc1,93.4
11,CCCCCCCOc1cc(Cc2cnc(N)nc2N)ccc1OC,445
12,CCc1nc(N)nc(N)c1Cc1ccc(OCc2ccccc2)c(OC)c1,732
13,COc1cc(Cc2cnc(N)nc2N)ccc1OCCCOCCCOc1ccccc1,2190

# Biological target: Bifunctional dihydrofolate reductase-thymidylate synthase (Plasmodium falciparum K1) (UniProt P13922)
# Sequence (P13922 whole entry, looked up): as the sequence (P13922 whole entry, looked up, stated change not applied) above
# Assay: Inhibitory activity against quadruple mutant dihydrofolate reductase (N51I C59R S108N I164L DHFR), relative to trimethoprim
# In short: (§1)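 Wild-type and mutant P. falciparum DHFR expressed in E. coli BL21(DE3)pLysS. Ki calculated assuming inhibitors compete with substrate at the active site.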
row,SMILES,Relative activity
1,COc1ccc(Cc2cnc(N)nc2N)cc1OCc1ccccc1,0.2
2,CCCOc1cc(Cc2cnc(N)nc2N)ccc1OC,0.1
3,Nc1ncc(Cc2ccc(OCCCOCCCOc3ccccc3)cc2)c(N)n1,0.24
4,CCOc1ccc(Cc2cnc(N)nc2N)cc1OC,1.8
5,CCCOc1cc(Cc2c(N)nc(N)nc2CC)ccc1OCc1cc(OC)c(OC)c(OC)c1,0.1
6,CCCOc1ccc(Cc2cnc(N)nc2N)cc1,0.2
7,Nc1ncc(Cc2ccc(OCCCc3ccccc3)cc2)c(N)n1,0.12
8,CCOc1cc(Cc2cnc(N)nc2N)ccc1OCCCOc1ccccc1,0.12
9,COc1ccc(Cc2cnc(N)nc2N)cc1,3.1
10,COc1cc(Cc2c(C)nc(N)nc2N)ccc1OCc1ccccc1,0.01
11,CCCCCCCOc1cc(Cc2cnc(N)nc2N)ccc1OC,0.1
12,CCc1nc(N)nc(N)c1Cc1ccc(OCc2ccccc2)c(OC)c1,0.11
13,COc1cc(Cc2cnc(N)nc2N)ccc1OCCCOCCCOc1ccccc1,0.33

# Biological target: Bifunctional dihydrofolate reductase-thymidylate synthase (Plasmodium falciparum K1, UniProt P13922)
# Sequence (P13922 whole entry): as the sequence (P13922 whole entry, looked up, stated change not applied) above
# Assay: Inhibitory activity against double mutant dihydrofolate reductase (C59R+S108N DHFR)
row,SMILES,Ki [nM]
1,COc1ccc(Cc2cnc(N)nc2N)cc1OCc1ccccc1,143
2,CCCOc1cc(Cc2cnc(N)nc2N)ccc1OC,52.1
3,Nc1ncc(Cc2ccc(OCCCOCCCOc3ccccc3)cc2)c(N)n1,108
4,CCOc1ccc(Cc2cnc(N)nc2N)cc1OC,187
5,CCCOc1cc(Cc2c(N)nc(N)nc2CC)ccc1OCc1cc(OC)c(OC)c(OC)c1,48.7
6,CCCOc1ccc(Cc2cnc(N)nc2N)cc1,211
7,Nc1ncc(Cc2ccc(OCCCc3ccccc3)cc2)c(N)n1,58.1
8,CCOc1cc(Cc2cnc(N)nc2N)ccc1OCCCOc1ccccc1,47.7
9,COc1ccc(Cc2cnc(N)nc2N)cc1,464
10,COc1cc(Cc2c(C)nc(N)nc2N)ccc1OCc1ccccc1,89.5
11,CCCCCCCOc1cc(Cc2cnc(N)nc2N)ccc1OC,104
12,CCc1nc(N)nc(N)c1Cc1ccc(OCc2ccccc2)c(OC)c1,60.1
13,COc1cc(Cc2cnc(N)nc2N)ccc1OCCCOCCCOc1ccccc1,154

# Biological target: Bifunctional dihydrofolate reductase-thymidylate synthase (Plasmodium falciparum K1) (UniProt P13922)
# Assay: Inhibitory activity against triple mutant dihydrofolate reductase (C59R S108N I164L DHFR), relative to trimethoprim
# In short: as §1
row,SMILES,Relative activity
1,COc1ccc(Cc2cnc(N)nc2N)cc1OCc1ccccc1,0.11
2,CCCOc1cc(Cc2cnc(N)nc2N)ccc1OC,0.03
3,Nc1ncc(Cc2ccc(OCCCOCCCOc3ccccc3)cc2)c(N)n1,0.05
4,CCOc1ccc(Cc2cnc(N)nc2N)cc1OC,0.6
5,CCCOc1cc(Cc2c(N)nc(N)nc2CC)ccc1OCc1cc(OC)c(OC)c(OC)c1,0.03
6,CCCOc1ccc(Cc2cnc(N)nc2N)cc1,0.2
7,Nc1ncc(Cc2ccc(OCCCc3ccccc3)cc2)c(N)n1,0.54
8,CCOc1cc(Cc2cnc(N)nc2N)ccc1OCCCOc1ccccc1,0.03
9,COc1ccc(Cc2cnc(N)nc2N)cc1,0.7
10,COc1cc(Cc2c(C)nc(N)nc2N)ccc1OCc1ccccc1,0.01
11,CCCCCCCOc1cc(Cc2cnc(N)nc2N)ccc1OC,0.05
12,CCc1nc(N)nc(N)c1Cc1ccc(OCc2ccccc2)c(OC)c1,0.66
13,COc1cc(Cc2cnc(N)nc2N)ccc1OCCCOCCCOc1ccccc1,0.07

# Biological target: Bifunctional dihydrofolate reductase-thymidylate synthase (Plasmodium falciparum K1, UniProt P13922, C59R/I164L/S108N)
# Sequence (P13922 whole entry, looked up, stated change not applied): as above
# Assay: Inhibitory activity against triple mutant dihydrofolate reductase (C59R S108N I164L DHFR)
row,SMILES,Ki [nM]
1,COc1ccc(Cc2cnc(N)nc2N)cc1OCc1ccccc1,630
2,CCCOc1cc(Cc2cnc(N)nc2N)ccc1OC,144
3,Nc1ncc(Cc2ccc(OCCCOCCCOc3ccccc3)cc2)c(N)n1,264
4,CCOc1ccc(Cc2cnc(N)nc2N)cc1OC,3540
5,CCCOc1cc(Cc2c(N)nc(N)nc2CC)ccc1OCc1cc(OC)c(OC)c(OC)c1,154
6,CCCOc1ccc(Cc2cnc(N)nc2N)cc1,1090
7,Nc1ncc(Cc2ccc(OCCCc3ccccc3)cc2)c(N)n1,3040
8,CCOc1cc(Cc2cnc(N)nc2N)ccc1OCCCOc1ccccc1,166
9,COc1ccc(Cc2cnc(N)nc2N)cc1,3960
10,COc1cc(Cc2c(C)nc(N)nc2N)ccc1OCc1ccccc1,66.3
11,CCCCCCCOc1cc(Cc2cnc(N)nc2N)ccc1OC,292
12,CCc1nc(N)nc(N)c1Cc1ccc(OCc2ccccc2)c(OC)c1,3740
13,COc1cc(Cc2cnc(N)nc2N)ccc1OCCCOCCCOc1ccccc1,425

# Biological target: Bifunctional dihydrofolate reductase-thymidylate synthase (Plasmodium falciparum K1) (UniProt P13922)
# Assay: Inhibitory activity against wild-type dihydrofolate reductase (S108N DHFR), relative to trimethoprim
# In short: as §1
row,SMILES,Relative activity
1,COc1ccc(Cc2cnc(N)nc2N)cc1OCc1ccccc1,0.7
2,CCCOc1cc(Cc2cnc(N)nc2N)ccc1OC,0.2
3,Nc1ncc(Cc2ccc(OCCCOCCCOc3ccccc3)cc2)c(N)n1,0.68
4,CCOc1ccc(Cc2cnc(N)nc2N)cc1OC,1.5
5,CCCOc1cc(Cc2c(N)nc(N)nc2CC)ccc1OCc1cc(OC)c(OC)c(OC)c1,0.17
6,CCCOc1ccc(Cc2cnc(N)nc2N)cc1,1.5
7,Nc1ncc(Cc2ccc(OCCCc3ccccc3)cc2)c(N)n1,0.57
8,CCOc1cc(Cc2cnc(N)nc2N)ccc1OCCCOc1ccccc1,0.06
9,COc1ccc(Cc2cnc(N)nc2N)cc1,2.3
10,COc1cc(Cc2c(C)nc(N)nc2N)ccc1OCc1ccccc1,0.3
11,CCCCCCCOc1cc(Cc2cnc(N)nc2N)ccc1OC,0.3
12,CCc1nc(N)nc(N)c1Cc1ccc(OCc2ccccc2)c(OC)c1,0.3
13,COc1cc(Cc2cnc(N)nc2N)ccc1OCCCOCCCOc1ccccc1,0.18

# Biological target: Bifunctional dihydrofolate reductase-thymidylate synthase (Plasmodium falciparum K1) (UniProt P13922)
# Assay: Inhibitory activity against double mutant dihydrofolate reductase (C59R S108N DHFR), relative to trimethoprim
# In short: as §1
row,SMILES,Relative activity
1,COc1ccc(Cc2cnc(N)nc2N)cc1OCc1ccccc1,0.6
2,CCCOc1cc(Cc2cnc(N)nc2N)ccc1OC,0.2
3,Nc1ncc(Cc2ccc(OCCCOCCCOc3ccccc3)cc2)c(N)n1,0.45
4,CCOc1ccc(Cc2cnc(N)nc2N)cc1OC,0.8
5,CCCOc1cc(Cc2c(N)nc(N)nc2CC)ccc1OCc1cc(OC)c(OC)c(OC)c1,0.2
6,CCCOc1ccc(Cc2cnc(N)nc2N)cc1,0.9
7,Nc1ncc(Cc2ccc(OCCCc3ccccc3)cc2)c(N)n1,0.44
8,CCOc1cc(Cc2cnc(N)nc2N)ccc1OCCCOc1ccccc1,0.2
9,COc1ccc(Cc2cnc(N)nc2N)cc1,1.9
10,COc1cc(Cc2c(C)nc(N)nc2N)ccc1OCc1ccccc1,0.4
11,CCCCCCCOc1cc(Cc2cnc(N)nc2N)ccc1OC,0.4
12,CCc1nc(N)nc(N)c1Cc1ccc(OCc2ccccc2)c(OC)c1,0.25
13,COc1cc(Cc2cnc(N)nc2N)ccc1OCCCOCCCOc1ccccc1,0.63
